Calls of active or inactive are those of the source. The rule behind the calls is not given here. Numbered stars: 1 amine (or outer) side, 2 acyl side, 3 side chain; on linkers, the order of the positions; unused ones are H or OH. Bridge positions count the residues as written; N and C are the ends. Square brackets hold non-standard residues; d marks the D form. Peptide text beside a SMILES is read from it. I, II: the chains in the order shown. Phe(4-guanidino) = N=C(N)Nc1ccc(C[C@H](N)C(=O)O)cc1; X1 = O=C(C(=O)[*:2])[C@H](Cc1ccc(O)cc1)N[*:1]; NMeL = CN[C@@H](CC(C)C)C(=O)O; Pen = CC(C)(S)[C@H](N)C(=O)O; Suc = O=C(CCC(=O)[*:2])[*:1]; Sar = CNCC(=O)O
Tests used:
[1] = tested on: Mus musculus; test: Increase in human IgG catabolism in endogenous FcRn/beta2m gene knockout TG32B transgenic mouse harboring human FcRn at 1 mg/kg, iv QD for 4 consecutive days measured after 24 hrs by ELISA; assay type: functional, organism-based; parameters: dose 1 mg/kg
In short: (§1)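 TG32B mice (muFcRn−/−, muβ2m−/−, huFcRn+/+, huβ2m+/+), 4 per group, got 500 mg/kg hIgG (pooled subtypes) iv at 0 h. Peptide or vehicle (20 mM sodium acetate, pH 5) was given iv at 24, 48, 72 and 96 h. Blood was taken before each injection and at 30, 120 and 168 h. Serum hIgG was measured by ELISA: goat anti-hIgG(Fab) capture, goat anti-hIgG(Fc)-HRP detection.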

[2] = molecular target: T1, IgG receptor FcRn large subunit p51 (Homo sapiens, UniProt P55899); test: Ratio of RF-Pen-TG-4GuPhe-G-Sar-NMeLeu-YPC IC50 to compound IC50 for soluble human FcRn
T1 sequence (P55899 whole entry): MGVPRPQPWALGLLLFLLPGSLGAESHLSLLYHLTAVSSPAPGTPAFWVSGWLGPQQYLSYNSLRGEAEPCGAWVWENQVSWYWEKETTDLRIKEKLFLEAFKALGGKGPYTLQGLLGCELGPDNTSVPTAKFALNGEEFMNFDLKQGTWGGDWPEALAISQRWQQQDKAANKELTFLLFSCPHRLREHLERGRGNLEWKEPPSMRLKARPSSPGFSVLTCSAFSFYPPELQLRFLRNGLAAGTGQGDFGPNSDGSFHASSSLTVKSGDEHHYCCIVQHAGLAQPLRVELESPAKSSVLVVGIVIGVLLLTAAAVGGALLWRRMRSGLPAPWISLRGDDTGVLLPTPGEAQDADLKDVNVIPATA

[3] = tested on: Mus musculus; test: Increase in human IgG catabolism in endogenous FcRn/beta2m gene knockout TG32B transgenic mouse harboring human FcRn at 2.5 mg/kg, iv QD for 4 consecutive days measured after 24 hrs by ELISA; assay type: functional, organism-based; parameters: dose 2.5 mg/kg; in short: as §1
[4] = tested on: Mus musculus; test: Increase in human IgG catabolism in endogenous FcRn/beta2m gene knockout TG32B transgenic mouse harboring human FcRn at 5 mg/kg, iv QD for 4 consecutive days measured after 24 hrs by ELISA; assay type: functional, organism-based; parameters: dose 5 mg/kg; in short: as §1
[5] = tested on: Mus musculus; test: Increase in human IgG catabolism in iv dosed endogenous FcRn/beta2m gene knockout TG32B transgenic mouse harboring human FcRn administered QD for 4 consecutive days measured after 24 hrs by ELISA; assay type: functional, organism-based; in short: as §1
[6] = molecular target: T1, IgG receptor FcRn large subunit p51; test: Ratio of RF-Pen-TGHFG-Sar-NMeLeu-YPC IC50 to compound IC50 for soluble human FcRn
[7] = molecular target: T1, IgG receptor FcRn large subunit p51; test: Ratio of RF-Pen-NMeAla-GHF-X-NMeLeu-YPC IC50 to compound IC50 for soluble human FcRn
[8] = molecular target: T1, IgG receptor FcRn large subunit p51; test: Inhibition of IgG binding to soluble human FcRn after 2 hrs by competition ELISA
[9] = molecular target: T1, IgG receptor FcRn large subunit p51; test: Ratio of RFCTGHFGGLYPC IC50 to compound IC50 for soluble human FcRn
[10] = molecular target: T1, IgG receptor FcRn large subunit p51; test: Ratio of RF-Pen-TGHF-valerolactam-NMeLeu-YPC IC50 to compound IC50 for soluble human FcRn

CC(C)C[C@H]1C(=O)N[C@@H](Cc2ccc(O)cc2)C(=O)C(=O)N2CCC[C@H]2C(=O)N[C@H](C(N)=O)CSSC(C)(C)[C@H](NC(=O)[C@H](Cc2ccccc2)NC(=O)[C@H](CCCNC(=N)N)NC(=O)CCC(=O)N[C@@H](CCCNC(=N)N)C(=O)N[C@@H](Cc2ccccc2)C(=O)N[C@@H]2C(=O)N[C@@H]([C@@H](C)O)C(=O)NCC(=O)N[C@@H](Cc3ccc(NC(=N)N)cc3)C(=O)NCC(=O)N(C)CC(=O)N(C)[C@@H](CC(C)C)C(=O)N[C@@H](Cc3ccc(O)cc3)C(=O)C(=O)N3CCC[C@H]3C(=O)N[C@H](C(N)=O)CSSC2(C)C)C(=O)N[C@@H]([C@@H](C)O)C(=O)NCC(=O)N[C@@H](Cc2ccc(NC(=N)N)cc2)C(=O)NCC(=O)N(C)CC(=O)N1C (I: RF[Pen]TG[Phe(4-guanidino)]G[Sar][NMeL][X1]PC-NH2 / II: RF[Pen]TG[Phe(4-guanidino)]G[Sar][NMeL][X1]PC-NH2; disulfide I:3-I:12, II:3-II:12; linker I:N-II:N via Suc)
Activity [1]: Active | Ratio IC50 [2]: 50

CC(C)C[C@H]1C(=O)N[C@@H](Cc2ccc(O)cc2)C(=O)C(=O)N2CCC[C@H]2C(=O)N[C@H](C(N)=O)CSSC(C)(C)[C@H](NC(=O)[C@H](Cc2ccccc2)NC(=O)[C@H](CCCNC(=N)N)NC(=O)CCC(=O)N[C@@H](CCCNC(=N)N)C(=O)N[C@@H](Cc2ccccc2)C(=O)N[C@@H]2C(=O)N[C@@H]([C@@H](C)O)C(=O)NCC(=O)N[C@@H](Cc3c[nH]cn3)C(=O)N[C@@H](Cc3ccccc3)C(=O)NCC(=O)N(C)CC(=O)N(C)[C@@H](CC(C)C)C(=O)N[C@@H](Cc3ccc(O)cc3)C(=O)C(=O)N3CCC[C@H]3C(=O)N[C@H](C(N)=O)CSSC2(C)C)C(=O)N[C@@H]([C@@H](C)O)C(=O)NCC(=O)N[C@@H](Cc2c[nH]cn2)C(=O)N[C@@H](Cc2ccccc2)C(=O)NCC(=O)N(C)CC(=O)N1C
Activity [1]: Active | Activity [3]: Active | Activity [4]: Active | Activity [5]: Active | Ratio IC50 [6]: 220

CC(C)C[C@H]1C(=O)N[C@@H](Cc2ccc(O)cc2)C(=O)C(=O)N2CCC[C@H]2C(=O)N[C@H](C(N)=O)CSSC(C)(C)[C@H](NC(=O)[C@H](Cc2ccccc2)NC(=O)[C@H](CCCNC(=N)N)NC(=O)CCC(=O)NCCN(C)CC(=O)N[C@@H](CCCNC(=N)N)C(=O)N[C@@H](Cc2ccccc2)C(=O)N[C@@H]2C(=O)N(C)[C@@H](C)C(=O)NCC(=O)N[C@@H](Cc3c[nH]cn3)C(=O)N[C@@H](Cc3ccccc3)C(=O)N[C@H]3CCCN(CC(=O)N(C)[C@@H](CC(C)C)C(=O)N[C@@H](Cc4ccc(O)cc4)C(=O)C(=O)N4CCC[C@H]4C(=O)N[C@H](C(N)=O)CSSC2(C)C)C3=O)C(=O)N(C)[C@@H](C)C(=O)NCC(=O)N[C@@H](Cc2c[nH]cn2)C(=O)N[C@@H](Cc2ccccc2)C(=O)N[C@H]2CCCN(CC(=O)N1C)C2=O
Activity [1]: Active | Ratio IC50 [7]: 61 | IC50 [8]: 18 nM

CC(C)C[C@@H]1NC(=O)CNC(=O)CNC(=O)[C@H](Cc2ccccc2)NC(=O)[C@H](Cc2c[nH]cn2)NC(=O)CNC(=O)[C@H]([C@@H](C)O)NC(=O)[C@@H](NC(=O)[C@H](Cc2ccccc2)NC(=O)[C@H](CCCNC(=N)N)NC(=O)CCC(=O)NCCN(C)CC(=O)N[C@@H](CCCNC(=N)N)C(=O)N[C@@H](Cc2ccccc2)C(=O)N[C@H]2CSSC[C@@H](C(N)=O)NC(=O)[C@@H]3CCCN3C(=O)C(=O)[C@H](Cc3ccc(O)cc3)NC(=O)[C@H](CC(C)C)NC(=O)CNC(=O)CNC(=O)[C@H](Cc3ccccc3)NC(=O)[C@H](Cc3c[nH]cn3)NC(=O)CNC(=O)[C@H]([C@@H](C)O)NC2=O)CSSC[C@@H](C(N)=O)NC(=O)[C@@H]2CCCN2C(=O)C(=O)[C@H](Cc2ccc(O)cc2)NC1=O
Ratio IC50 [9]: 12

CC(C)C[C@H]1C(=O)N[C@@H](Cc2ccc(O)cc2)C(=O)C(=O)N2CCC[C@H]2C(=O)N[C@H](C(N)=O)CSSC(C)(C)[C@H](NC(=O)[C@H](Cc2ccccc2)NC(=O)[C@H](CCCNC(=N)N)NC(=O)CCC(=O)NCCN(C)CC(=O)N[C@@H](CCCNC(=N)N)C(=O)N[C@@H](Cc2ccccc2)C(=O)N[C@@H]2C(=O)N[C@@H]([C@@H](C)O)C(=O)NCC(=O)N[C@@H](Cc3c[nH]cn3)C(=O)N[C@@H](Cc3ccccc3)C(=O)N[C@H]3CCCN(CC(=O)N(C)[C@@H](CC(C)C)C(=O)N[C@@H](Cc4ccc(O)cc4)C(=O)C(=O)N4CCC[C@H]4C(=O)N[C@H](C(N)=O)CSSC2(C)C)C3=O)C(=O)N[C@@H]([C@@H](C)O)C(=O)NCC(=O)N[C@@H](Cc2c[nH]cn2)C(=O)N[C@@H](Cc2ccccc2)C(=O)N[C@H]2CCCN(CC(=O)N1C)C2=O
Activity [5]: Active | Ratio IC50 [10]: 110

Source: ChEMBL document CHEMBL1156264, “Synthesis and structure-activity relationships of dimeric peptide antagonists of the human immunoglobulin G-human neonatal Fc receptor (IgG-FcRn) interaction” (J Med Chem, 2010)
